From ChEMBL document CHEMBL1123783, “Synthesis and anticonvulsant activity of analogues of 4-amino-N-(1-phenylethyl)benzamide” (J Med Chem, 1987)

Tests used:
Mus musculus [1] = assay: Compound was evaluated for anticonvulsant activity against subcutaneous pentylenetetrazole-induced convulsions after 4 hr; C is inactive at 300 mg/kg.; assay type: functional, organism-based; design: dose 300 mg/kg
Outline: (§1)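 Male Carworth Farms number-one mice were dosed ip in 30% PEG 400, at 30, 100 or 300 mg/kg (sometimes 600 mg/kg). Pentylenetetrazole, 85 mg/kg as a 0.5% solution, was injected subcutaneously in the posterior midline. Protection meant no episode of clonic spasms lasting at least 5 s during a 30-min observation period.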

Mus musculus [2] = assay: Compound was evaluated for anticonvulsant activity against maximal electric shock (MES) induced convulsions after 4 hr; C is inactive at 300 mg/kg.; assay type: functional, organism-based; design: dose 300 mg/kg
Mus musculus [3] = assay: Compound was evaluated for toxicity by rotarod assay method after 4 hr; C is inactive at 300 mg/kg.; assay type: organism-based; design: dose 300 mg/kg; conditions: in vivo
Outline: (§2)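 Male Carworth Farms number-one mice received test compound intraperitoneally in 30% polyethylene glycol 400 at 30, 100 and 300 mg/kg, with 600 mg/kg in some cases. Neurological deficit was read at 30 min or 4 h after dosing on a 1-in.-diameter knurled plastic rod turning at 6 rpm. Toxicity was scored as failure to stay on the rod for 1 min.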

Mus musculus [4] = assay: Compound was evaluated for toxicity by rotarod assay method after 30 minutes; C is inactive at 300 mg/kg.; assay type: organism-based; design: dose 300 mg/kg; conditions: in vivo, 0.5 h; outline: as §2
Mus musculus [5] = assay: Compound was evaluated for anticonvulsant activity against maximal electric shock (MES) induced convulsions after 30 minutes;C is inactive at 300 mg/kg.; assay type: functional, organism-based; design: dose 300 mg/kg
Mus musculus [6] = assay: Compound was evaluated for anticonvulsant activity against subcutaneous pentylenetetrazole-induced convulsions after 30 minutes;C is inactive at 300 mg/kg.; assay type: functional, organism-based; design: dose 300 mg/kg; outline: as §1
[7] = Compound was evaluated for anticonvulsant activity by rotarod procedure; assay type: ADME, organism-based; conditions: mouse, in vivo
Outline: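 Male Carworth Farms mice were dosed ip in 30% PEG 400 and then placed on a knurled plastic rod 1 in. in diameter, rotating at 6 rpm. Neurotoxicity was failure to stay on the rod for 1 min. TD50 was derived graphically.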

Mus musculus [8] = assay: Compound was evaluated for anticonvulsant activity against subcutaneous pentylenetetrazole-induced convulsions after 30 minutes; D indicates no activity at 100 mg/kg; assay type: functional, organism-based; design: dose 100 mg/kg; outline: as §1
Mus musculus [9] = assay: Compound was evaluated for anticonvulsant activity against subcutaneous pentylenetetrazole-induced convulsions after 4 hr; D indicates no activity at 100 mg/kg; assay type: functional, organism-based; design: dose 100 mg/kg; outline: as §1
Mus musculus [10] = assay: Compound was evaluated for toxicity by rotarod assay method after 4 hr at a dose of 100 mg/kg; assay type: organism-based; design: dose 100 mg/kg; conditions: in vivo; outline: as §2
Mus musculus [11] = assay: Compound was evaluated for anticonvulsant activity against maximal electric shock (MES) induced convulsions after 30 minutes at a dose of 30 mg/kg; assay type: functional
Mus musculus [12] = assay: Compound was evaluated for toxicity by rotarod assay method after 30 minutes at a dose of 100 mg/kg; assay type: organism-based; design: dose 100 mg/kg; conditions: in vivo, 0.5 h; outline: as §2
[13] = Protective index is the ratio of TD50 to ED50; assay type: ADME; conditions: for selectivity ratio: read-out: Protective index
Outline: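 Protective index was calculated as rotorod TD50 divided by anti-MES ED50. Both were graphical median doses from ip dosing in 30% PEG 400 in male Carworth Farms mice.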

Mus musculus [14] = assay: Compound was evaluated for anticonvulsant activity against maximal electric shock (MES) induced convulsions after 4 hr at a dose of 100 mg/kg; assay type: functional
Mus musculus [15] = organism: Mus musculus; assay: Compound was evaluated for anticonvulsant activity against maximal electric shock induced seizures; assay type: functional
Outline: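 Male Carworth Farms number-one mice received the compound ip in 30% polyethylene glycol 400 before maximal electroshock testing, at several dose levels. The median effective dose (ED50) was obtained by the graphical method.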

Mus musculus [16] = assay: Compound was evaluated for anticonvulsant activity against maximal electric shock (MES) induced convulsions after 4 hr at a dose of 300 mg/kg; assay type: functional
Mus musculus [17] = assay: Compound was evaluated for anticonvulsant activity against maximal electric shock (MES) induced convulsions after 30 minutes at a dose of 100 mg/kg; assay type: functional
Mus musculus [18] = assay: Compound was evaluated for anticonvulsant activity against subcutaneous pentylenetetrazole-induced convulsions; assay type: functional; conditions: sc; outline: as §1
Mus musculus [19] = assay: Compound was evaluated for anticonvulsant activity against subcutaneous pentylenetetrazole-induced convulsions after 30 minutes at a dose of 300 mg/kg; assay type: functional; outline: as §1
Mus musculus [20] = assay: Compound was evaluated for toxicity by rotarod assay method after 30 minutes at a dose of 300 mg/kg; assay type: organism-based; design: dose 300 mg/kg; conditions: in vivo, 0.5 h; outline: as §2
Mus musculus [21] = assay: Compound was evaluated for anticonvulsant activity against subcutaneous pentylenetetrazole-induced convulsions after 4 hr; C indicates no activity at 300 mg/kg.; assay type: functional, organism-based; design: dose 300 mg/kg; outline: as §1
Mus musculus [22] = assay: Compound was evaluated for toxicity by rotarod assay method after 4 hr; C indicates no activity at 300 mg/kg.; assay type: organism-based; design: dose 300 mg/kg; conditions: in vivo; outline: as §2
Mus musculus [23] = assay: Compound was evaluated for anticonvulsant activity against maximal electric shock (MES) induced convulsions after 4 hr; C indicates no activity at 300 mg/kg.; assay type: functional, organism-based; design: dose 300 mg/kg
Mus musculus [24] = assay: Compound was evaluated for anticonvulsant activity against subcutaneous pentylenetetrazole-induced convulsions after 30 minutes; C indicates no activity at 300 mg/kg.; assay type: functional, organism-based; design: dose 300 mg/kg; outline: as §1
Mus musculus [25] = assay: Compound was evaluated for anticonvulsant activity against maximal electric shock (MES) induced convulsions after 30 minutes; C indicates no activity at 300 mg/kg.; assay type: functional, organism-based; design: dose 300 mg/kg
Mus musculus [26] = assay: Compound was evaluated for anticonvulsant activity against subcutaneous pentylenetetrazole-induced convulsions after 4 hr at a dose of 300 mg/kg; assay type: functional; outline: as §1
Mus musculus [27] = assay: Compound was evaluated for toxicity by rotarod assay method after 30 minutes; C indicates no activity at 300 mg/kg.; assay type: organism-based; design: dose 300 mg/kg; conditions: in vivo, 0.5 h; outline: as §2
Mus musculus [28] = assay: Compound was evaluated for anticonvulsant activity against subcutaneous pentylenetetrazole-induced convulsions after 30 minutes;C indicates no activity at 300 mg/kg.; assay type: functional, organism-based; design: dose 300 mg/kg; outline: as §1
Mus musculus [29] = assay: Compound was evaluated for anticonvulsant activity against maximal electric shock (MES) induced convulsions after 30 minutes at a dose of 300 mg/kg; assay type: functional
Mus musculus [30] = assay: Compound was evaluated for toxicity by rotarod assay method after 4 hr at a dose of 300 mg/kg; assay type: organism-based; design: dose 300 mg/kg; conditions: in vivo; outline: as §2

Structure (SMILES): CN(C)c1ccc(C(=O)NCCc2ccccc2)cc1
- Activity (Mus musculus [1]): No activity at 300 mg/kg
- Activity (Mus musculus [2]): No activity at 300 mg/kg
- Toxicity (Mus musculus [3]): No activity at 300 mg/kg
- Toxicity (Mus musculus [4]): No activity at 300 mg/kg
- Activity (Mus musculus [5]): No activity at 300 mg/kg
- Activity (Mus musculus [6]): No activity at 300 mg/kg

Structure (SMILES): CNCc1ccc(C(=O)NC(C)c2ccccc2)cc1 (centres undefined)
- TD50 [7]: 22.4 mg/kg
- Activity (Mus musculus [8]): No activity at 100 mg/kg
- Activity (Mus musculus [9]): No activity at 100 mg/kg
- Toxicity (Mus musculus [10]): 3
- Activity (Mus musculus [11]): 4
- Toxicity (Mus musculus [12]): 3
- selectivity ratio [13]: 1.66
- Activity (Mus musculus [14]): 3
- ED50 (Mus musculus [15]): 13.5 mg/kg

Structure (SMILES): CCCCC(NC(=O)c1ccc(N)cc1)c1ccccc1 (centres undefined)
- Activity (Mus musculus [16]): 2
- TD50 [7]: 332 mg/kg
- Activity (Mus musculus [17]): 3
- ED50 (Mus musculus [18]): 161 mg/kg
- Activity (Mus musculus [19]): 2
- Toxicity (Mus musculus [20]): 2
- Protective index [13]: 2.06
- Activity (Mus musculus [21]): No activity at 300 mg/kg
- Toxicity (Mus musculus [22]): No activity at 300 mg/kg
- ED50 (Mus musculus [15]): 73.7 mg/kg

Structure (SMILES): CCOC(=O)C(=O)Nc1ccc(C(=O)NC(C)c2ccccc2)cc1 (centres undefined)
- Activity (Mus musculus [23]): No activity at 300 mg/kg
- Activity (Mus musculus [24]): No activity at 300 mg/kg
- Activity (Mus musculus [25]): No activity at 300 mg/kg
- Toxicity (Mus musculus [20]): 2
- Activity (Mus musculus [21]): No activity at 300 mg/kg
- Toxicity (Mus musculus [22]): No activity at 300 mg/kg

Structure (SMILES): Cc1ccc(C(C)NC(=O)c2ccc(N)cc2)cc1 (centres undefined)
- Activity (Mus musculus [1]): No activity at 300 mg/kg
- Activity (Mus musculus [2]): No activity at 300 mg/kg
- Toxicity (Mus musculus [3]): No activity at 300 mg/kg
- Toxicity (Mus musculus [4]): No activity at 300 mg/kg
- Activity (Mus musculus [5]): No activity at 300 mg/kg
- Activity (Mus musculus [6]): No activity at 300 mg/kg

Structure (SMILES): CC(NCc1ccc(N)cc1)c1ccccc1 (centres undefined)
- TD50 [7]: 15.5 mg/kg
- Activity (Mus musculus [23]): No activity at 300 mg/kg
- Activity (Mus musculus [24]): No activity at 300 mg/kg
- Activity (Mus musculus [11]): 4
- Toxicity (Mus musculus [12]): 3
- selectivity ratio [13]: 1.4
- Activity (Mus musculus [21]): No activity at 300 mg/kg
- Toxicity (Mus musculus [22]): No activity at 300 mg/kg
- ED50 (Mus musculus [15]): 11.1 mg/kg

Structure (SMILES): CNc1ccc(C(=O)NC(C)c2ccccc2)cc1 (centres undefined)
- Activity (Mus musculus [16]): 2
- Activity (Mus musculus [17]): 3
- Activity (Mus musculus [26]): 2
- Activity (Mus musculus [19]): 2
- Toxicity (Mus musculus [27]): No activity at 300 mg/kg
- Toxicity (Mus musculus [22]): No activity at 300 mg/kg

Structure (SMILES): CCCC(NC(=O)c1ccc(N)cc1)c1ccccc1 (centres undefined)
- Activity (Mus musculus [16]): 2
- TD50 [7]: 378 mg/kg
- Activity (Mus musculus [17]): 3
- ED50 (Mus musculus [18]): 78.8 mg/kg
- Activity (Mus musculus [24]): No activity at 300 mg/kg
- Protective index [13]: 4.8
- selectivity ratio [13]: 4.03
- Toxicity (Mus musculus [27]): No activity at 300 mg/kg
- Activity (Mus musculus [21]): No activity at 300 mg/kg
- Toxicity (Mus musculus [22]): No activity at 300 mg/kg
- ED50 (Mus musculus [15]): 93.9 mg/kg

Structure (SMILES): CC(NC(=O)c1ccc(N)cc1)c1ccc(F)cc1 (centres undefined)
- Activity (Mus musculus [28]): No activity at 300 mg/kg
- Activity (Mus musculus [29]): 2
- Toxicity (Mus musculus [27]): No activity at 300 mg/kg
- Activity (Mus musculus [21]): No activity at 300 mg/kg
- Activity (Mus musculus [14]): 3
- Toxicity (Mus musculus [30]): 2

Structure (SMILES): CCC(NC(=O)c1ccc(N)cc1)c1ccccc1 (centres undefined)
- TD50 [7]: 95.4 mg/kg
- Activity (Mus musculus [17]): 3
- ED50 (Mus musculus [18]): 54.1 mg/kg
- Activity (Mus musculus [26]): 2
- Activity (Mus musculus [19]): 2
- Toxicity (Mus musculus [12]): 3
- selectivity ratio [13]: 1.76
- Activity (Mus musculus [14]): 3
- Toxicity (Mus musculus [30]): 2
- ED50 (Mus musculus [15]): 54.3 mg/kg
